Test [1] in a line: Her2 expression decrease, cell viability multiplex – SKBR3 breast tumor cells, AlphaScreen, ATP viability, primary screen (AID 461;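 active = Her2 level under about 52% in both replicate screens, with viability over 70% of control, limit read from the data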;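 for Her2 level: lower value means less Her2 protein in the cells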;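 for viability: percent of carrier control wells set as 100% viability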). The settings on record: SKBR3 Her2 protein level, 18-24 h, measured here: SKBR3 viability, ATP luminescence, at 10 µM. For orientation: Bead proximity is the source of the signal in Alpha formats.
For test [2], the target named is Receptor tyrosine-protein kinase erbB-2 (Homo sapiens) (UniProt P04626). The test is described as above. As to conditions: 18-24 h, at 10 µM, stronger effect = lower value.
A short description of test [3]: reduced viability of SK-BR-3 breast cancer cells – cell-based, 24 h, human, pilot screen (AID 572;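 active = viability at or below 10% of carrier control in both of two separate runs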;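 note: compound exposure lasted between 18 and 24 h rather than exactly 24 h; 100% = carrier-treated control wells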). As to conditions: SK-BR-3 viability, CellTiter-Glo luminescence, at 10 µM, stronger effect = lower value. In general terms: ATP-based viability assays read luminescence as a measure of living cells.
Test [4] can be described thus: HUVEC growth inhibition – cell-based, human, primary screen (AID 575;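 active = viability at or below 30% in both replicate assays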;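 note: 100% = median of untreated cell wells with 0.1% DMSO on each plate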). As to conditions: HUVEC proliferation, CellTiter-Glo luminescence, 72 h; at 10 µM; stronger effect = lower value. In outline: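 Test system: primary human umbilical vein endothelial cells. Quantity: 1250 cells/well. Compound: single 10 µM dose, 0.1% DMSO, from 5x medium stock. Timing: 72 h treatment at 37 °C. Detection: ATP-based CellTiter-Glo luminescent read. Benchmarks: vehicle and MePR control wells. Format: 384-well plates coated with collagen.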

A short description of test [5]: H69AR cell proliferation blockers – human, duplicate replicates, primary screen (AID 580).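 Note: 100% = mean luminescence of untreated wells and 0% = no signal.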 As to conditions: H69AR lung tumor cells viability, ATP luminescence, 72 h; at 10 µM; stronger effect = lower value.
A short description of test [6]: MRP1 drug-resistance reversers in H69AR cells – cell-based, doxorubicin co-treatment, pilot screen (AID 601;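 active = viability loss from added drug above about 55%, and viability with drug at most 40%, in both replicates, limit read from the data, passing the limit was not always enough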). The settings on record: CellTiter-Glo, 72 h, at 10 µM; for differential viability (reversal): stronger effect = higher value.
Test [7] can be described thus: yeast transport mutant growth inhibition pilot in 384-well plates, post-Golgi transport modulator project (AID 636; in the data active = inhibition above about 31%). The settings on record: absorbance 615 nm, about 18 h, stronger effect = higher value.
A short description of test [8]: growth suppression of yeast trafficking mutant, preliminary HTS, modulators of trafficking downstream of Golgi apparatus project, 1536-format plate, OD 615 nm (AID 637; in the data active = inhibition above about 30%). The settings on record: yeast transport mutant growth, absorbance 615 nm, 18 h; stronger effect = higher value.
[9] abbreviates: H69AR cells + 2 uM doxorubicin, measured here: viability with 2 uM doxorubicin, stronger effect = lower value.
Setting [10] is: H69AR cells, compound alone cytotoxicity.

Active and inactive are the calls of the source.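 Rule for the calls, unless noted: active = viability at or under a set limit in both replicates, limit being median viability minus 3 SD (cut at about 48% in these data, passing the limit was not always enough); inconclusive = at or under the limit in just one replicate; inactive = at or above the limit in both replicates.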

Receptor tyrosine-protein kinase erbB-2 (Homo sapiens), sequence (P04626 whole entry, looked up): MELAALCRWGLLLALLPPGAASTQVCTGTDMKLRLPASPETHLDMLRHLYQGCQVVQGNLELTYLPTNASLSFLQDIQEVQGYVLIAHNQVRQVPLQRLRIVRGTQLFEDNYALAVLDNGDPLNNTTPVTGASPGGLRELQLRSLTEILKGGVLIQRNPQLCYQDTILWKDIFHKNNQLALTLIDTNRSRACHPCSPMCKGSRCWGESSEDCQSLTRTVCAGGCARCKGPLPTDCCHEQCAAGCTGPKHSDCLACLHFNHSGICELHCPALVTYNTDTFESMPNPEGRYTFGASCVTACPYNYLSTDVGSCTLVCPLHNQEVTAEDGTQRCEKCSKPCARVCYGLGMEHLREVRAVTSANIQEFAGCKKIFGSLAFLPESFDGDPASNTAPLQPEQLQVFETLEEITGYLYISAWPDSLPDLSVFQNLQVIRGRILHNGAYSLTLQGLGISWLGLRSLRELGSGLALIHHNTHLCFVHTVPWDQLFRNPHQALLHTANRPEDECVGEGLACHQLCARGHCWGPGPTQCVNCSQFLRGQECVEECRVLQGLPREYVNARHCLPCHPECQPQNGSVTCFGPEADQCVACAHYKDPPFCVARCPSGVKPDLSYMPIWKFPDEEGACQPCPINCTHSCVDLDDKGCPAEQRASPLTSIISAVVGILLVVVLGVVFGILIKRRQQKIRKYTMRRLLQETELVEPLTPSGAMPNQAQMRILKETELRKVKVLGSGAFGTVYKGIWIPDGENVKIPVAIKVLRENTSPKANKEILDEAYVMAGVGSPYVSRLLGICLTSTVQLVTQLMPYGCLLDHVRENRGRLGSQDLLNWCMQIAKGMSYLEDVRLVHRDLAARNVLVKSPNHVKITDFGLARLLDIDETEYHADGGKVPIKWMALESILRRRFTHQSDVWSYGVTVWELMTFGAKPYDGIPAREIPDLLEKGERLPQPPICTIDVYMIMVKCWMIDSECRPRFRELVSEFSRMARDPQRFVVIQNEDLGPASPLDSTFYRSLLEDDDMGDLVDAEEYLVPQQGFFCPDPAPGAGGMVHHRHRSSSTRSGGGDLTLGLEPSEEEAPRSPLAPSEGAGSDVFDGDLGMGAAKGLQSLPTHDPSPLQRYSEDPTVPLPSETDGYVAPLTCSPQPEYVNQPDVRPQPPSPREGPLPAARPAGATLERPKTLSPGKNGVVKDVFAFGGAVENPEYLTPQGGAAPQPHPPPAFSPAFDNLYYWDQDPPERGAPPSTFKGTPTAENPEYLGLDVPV

What is called viability is a read-out of living cells in per cent, often relative to untreated cells. The inhibition is the change of the read-out against control, counted positive when it falls. Consider `COc1cccc(N2CCN(CC(=O)Nc3nnc(-c4ccccc4)s3)CC2)c1`, for which the viability in test [1] was 86%; in test [3], 86% (inactive); in test [4] it was 54.7% (inactive); in test [5] it was 83.5% (inactive); in test [6] (setting [9]), 103%; in test [6] (setting [10]) it was 83.5%. In addition, in test [2], the Her2 level was 86% (inactive). The differential viability (reversal) in test [6] (H69AR cells + 2 uM doxorubicin) was -19.7% (inactive). Moreover, the results for the inhibition in test [7] and in test [8] were -3.12% (inactive) and -1.64% (inactive), respectively.
For the molecule `COC(=O)c1cc(NC(=O)C2CC=CCC2C(=O)O)cc(C(=O)OC)c1` (stereo not given), the viability is 97.5% in test [1]; 97.5% (inactive) in test [3]; 104% (inactive) in test [4]; 109% (inactive) in test [5]; 92.7% in test [6] (setting [9]); 109% in test [6] (setting [10]). The Her2 level in test [2] was 86.5% (inactive). For the same molecule, the differential viability (reversal) in test [6] (H69AR cells + 2 uM doxorubicin) was 15.8% (inactive). The results for the inhibition in test [7] and in test [8] were -4.8% (inactive) and -1.94% (inactive), respectively.
With `O=C(O)C1CC(=O)N(c2ccc(Br)cc2)C1` (stereo not given), the viability in test [1] is 81.5%; in test [3] it was 81.5% (inactive); in test [4] it was 94.6% (inactive); in test [5] it was 93.8% (inactive); in test [6] (setting [9]), 89.8%; in test [6] (setting [10]), 93.8%. For the same molecule, the Her2 level in test [2] is 122% (inactive). Also, in test [6] (H69AR cells + 2 uM doxorubicin), the differential viability (reversal) was 4.02% (inactive). The inhibition is -6.05% (inactive) in test [7] and -4.1% (inactive) in test [8].
Regarding `O=C(OCC(=O)c1cccs1)C1=COCCO1`, the viability in test [1] is 89%; in test [3] it was 89% (inactive); in test [4] it was 91.6% (inactive); in test [5], 89.1% (inactive); in test [6] (setting [9]), 87.6%; in test [6] (setting [10]) it was 89.1%. In addition, the Her2 level in test [2] is 102% (inactive). Also, the differential viability (reversal) in test [6] (H69AR cells + 2 uM doxorubicin) is 1.52% (inactive). The inhibition in test [7] was -0.38% (inactive); in test [8], -1% (inactive).
In the case of `CCCOc1ccc([C@@H]2C3CN(C(=O)OCC)CC=C3C(C#N)=C(N)C2(C#N)C#N)cc1OC` (stereo not given in full), the viability was 88% in test [1]; 88% (inactive) in test [3]; 85.2% (inactive) in test [4]; 63.4% (inactive) in test [5]; 75.2% in test [6] (setting [9]); 63.4% in test [6] (setting [10]). For the same molecule, in test [2], the Her2 level was 40% (active). Moreover, in test [6] (H69AR cells + 2 uM doxorubicin), the differential viability (reversal) is -11.8% (inactive). The values for the inhibition in test [7] and in test [8] were -7.03% (inactive) and 0% (inactive), respectively.
In the case of `CCOC(=O)c1ccc(NC(=O)COc2ccc(-n3cnnn3)cc2)cc1`, the viability in test [1] is 124%; in test [3], 124% (inactive); in test [4] it was 96.8% (inactive); in test [5], 89% (inactive); in test [6] (setting [9]), 87.2%; in test [6] (setting [10]) it was 89%. In test [2], the Her2 level was 95% (inactive). For the same molecule, in test [6] (H69AR cells + 2 uM doxorubicin), the differential viability (reversal) is 1.81% (inactive). Further, the inhibition in test [7] is -4.13% (inactive); in test [8], -1.43% (inactive).
Consider `COc1ccc(CCNC(=O)c2ccc(N3CCCC3=O)cc2)cc1OC`, for which the viability in test [1] was 102%; in test [3], 102% (inactive); in test [4], 103% (inactive); in test [5] it was 92.1% (inactive); in test [6] (setting [9]), 79.8%; in test [6] (setting [10]) it was 92.1%. The Her2 level in test [2] was 108% (inactive). Besides, the differential viability (reversal) in test [6] (H69AR cells + 2 uM doxorubicin) was 12.3% (inactive). In addition, the values for the inhibition in test [7] and in test [8] were -5.84% (inactive) and 4.92% (inactive), respectively.
Regarding `COCCn1c(SCC(=O)Nc2nnc(C)s2)nnc1-c1c[nH]c2ccccc12`, the viability in test [1] was 104%; in test [3], 104% (inactive); in test [4], 111% (inactive); in test [5] it was 103% (inactive); in test [6] (setting [9]), 88.6%; in test [6] (setting [10]) it was 103%. Further, the Her2 level in test [2] is 84% (inactive). The differential viability (reversal) in test [6] (H69AR cells + 2 uM doxorubicin) is 14.8% (inactive). The inhibition in test [7] is -1.71% (inactive); in test [8], -6% (inactive).
In the case of `C=CCn1c(SCC(=O)NCCCC)nc2scc(-c3ccco3)c2c1=O`, the viability was 91.5% in test [1]; 91.5% (inactive) in test [3]; 95.4% (inactive) in test [4]; 88.8% (inactive) in test [5]; 86.7% in test [6] (setting [9]); 88.8% in test [6] (setting [10]). For the same molecule, the Her2 level in test [2] is 75.5% (inactive). The differential viability (reversal) in test [6] (H69AR cells + 2 uM doxorubicin) was 2.11% (inactive). Besides, the results for the inhibition in test [7] and in test [8] were 0.13% (inactive) and -1.48% (inactive), respectively.
With `CC(=O)c1c(C)nc(C)nc1NC(=O)Cc1ccccc1`, the viability is 106% in test [1]; 106% (inactive) in test [3]; 93.9% (inactive) in test [4]; 93.9% (inactive) in test [5]; 100% in test [6] (setting [9]); 93.9% in test [6] (setting [10]). In addition, in test [2], the Her2 level was 102% (inactive). The differential viability (reversal) in test [6] (H69AR cells + 2 uM doxorubicin) is -6.36% (inactive). Besides, the inhibition in test [7] was -5% (inactive); in test [8], -3.55% (inactive).
As to `CSc1nc2c(ccc3ccccc32)o1`, the viability is 114% in test [1]; 114% (inactive) in test [3]; 92.4% (inactive) in test [4]; 90.7% (inactive) in test [5]; 87.9% in test [6] (setting [9]); 90.7% in test [6] (setting [10]). Besides, the Her2 level in test [2] was 83.5% (inactive). In addition, in test [6] (H69AR cells + 2 uM doxorubicin), the differential viability (reversal) is 2.83% (inactive). Besides, the inhibition in test [7] is -1.32% (inactive); in test [8] it was 6.94% (inactive).
In the case of `CCCCN(CC)CCCNC(=O)CS(=O)(=O)Cc1nc(-c2cccc(OC)c2)oc1C`, the viability in test [1] is 92%; in test [3] it was 92% (inactive); in test [4] it was 80.1% (inactive); in test [5] it was 97.2% (inactive); in test [6] (setting [9]), 86.7%; in test [6] (setting [10]), 97.2%. In test [2], the Her2 level is 112% (inactive). In addition, the differential viability (reversal) in test [6] (H69AR cells + 2 uM doxorubicin) was 10.4% (inactive). Further, the inhibition in test [7] was 0.66% (inactive); in test [8], -11.3% (inactive).
Regarding `Cc1ccc(S(=O)(=O)N2CCOCC2)cc1C(=O)OCC(=O)N1CCc2ccccc2C1`, the viability in test [1] is 82.5%; in test [3], 82.5% (inactive); in test [4] it was 99.9% (inactive); in test [5], 87.9% (inactive); in test [6] (setting [9]) it was 95.2%; in test [6] (setting [10]), 87.9%. Besides, the Her2 level in test [2] is 87.5% (inactive). In addition, the differential viability (reversal) in test [6] (H69AR cells + 2 uM doxorubicin) is -7.28% (inactive). Moreover, the results for the inhibition in test [7] and in test [8] were -4% (inactive) and 2.95% (inactive), respectively.
Consider `CCOC(=O)c1[nH]nc(-c2c(O)cc(C)cc2O)c1-c1csc(C)n1`, for which the viability in test [1] is 94%; in test [3] it was 94% (inactive); in test [4] it was 106% (inactive); in test [5], 96.5% (inactive); in test [6] (setting [9]), 89.8%; in test [6] (setting [10]), 96.5%. In test [2], the Her2 level was 106% (inactive). Further, in test [6] (H69AR cells + 2 uM doxorubicin), the differential viability (reversal) was 6.7% (inactive). The inhibition in test [7] is -6.71% (inactive); in test [8], -2.91% (inactive).

These data come from PubChem BioAssay.
